Laboratory results from ChEMBL document CHEMBL1124792, “Synthesis and structure-activity relationships of 5-substituted 6,8-difluoroquinolones, including sparfloxacin, a new quinolone antibacterial agent with improved potency” (1990).
Values after ≈ are worked out from the molar mass of the structure shown.

What was measured:
Type in all cases: functional
Escherichia coli [1] = assay: In vitro antibacterial activity against Escherichia coli NIHJ JC-2
How it was run: (§1)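 Two-fold agar dilution MIC on Mueller-Hinton agar (pH 7.4), following the Japan Society of Chemotherapy MIC Committee method. Inoculum was about 10⁶ CFU, and growth was read after 20 h at 37 °C. MIC is reported in µg/mL.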

Staphylococcus aureus [2] = assay: In vitro antibacterial activity against Staphylococcus aureus 209P JC-1; how it was run: as §1
Pseudomonas aeruginosa [3] = assay: In vitro antibacterial activity against Pseudomonas aeruginosa 12; how it was run: as §1
Streptococcus pyogenes = assay: In vitro antibacterial activity against Streptococcus pyogenes A65; how it was run: as §1
Klebsiella pneumoniae = assay: In vitro antibacterial activity against Klebsiella pneumoniae 13; how it was run: as §1
Moraxella bovis = assay: In vitro antibacterial activity against glucose nonfermenter Moraxella bovis P-7101; how it was run: as §1
Enterococcus faecalis = assay: In vitro antibacterial activity against Streptococcus faecalis 2473; how it was run: as §1
Mus musculus [4] = organism: Mus musculus; assay: Oral efficacy against Pseudomonas aeruginosa 12 on Systemic Infections in Mice
How it was run: (§2)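 Groups of at least 10 male Std-ddY mice (20 ± 2 g) were infected ip, with S. pyogenes A65 at 3×10^7 cells or P. aeruginosa 12 at 4×10^3 cells. Compounds were suspended in 0.2% sodium carboxymethylcellulose and given orally at 0 and 6 h postinfection. The result is reported as ED50 in mg/kg.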

Mus musculus [5] = organism: Mus musculus; assay: Oral efficacy against Streptococcus pyogenes A65 on Systemic Infections in Mice; how it was run: as §2
Serratia marcescens = assay: In vitro antibacterial activity against Serratia marcescens S-9
How it was run: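 MIC (µg/mL) by 2-fold agar dilution on Mueller-Hinton agar (pH 7.4), following the Japan Society of Chemotherapy MIC Committee method. Inoculum of about 10⁶ CFU. Growth was read after 20 h at 37 °C.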

Pseudomonas aeruginosa [6] = assay: In vitro antibacterial activity against Pseudomonas aeruginosa IFO 3445; how it was run: as §1
Enterobacter cloacae = assay: In vitro antibacterial activity against Enterobacter cloacae 963
Escherichia coli [7] = assay: In vitro antibacterial activity against Escherichia coli P-5101; how it was run: as §1
Staphylococcus aureus [8] = assay: In vitro antibacterial activity against Staphylococcus aureus 50774; how it was run: as §1
[9] = test system: Staphylococcus epidermidis; assay: In vitro antibacterial activity against Streptococcus epidermis 8; how it was run: as §1

Row | SMILES | MIC (Escherichia coli [1]) | MIC (Staphylococcus aureus [2]) | MIC (Pseudomonas aeruginosa [3]) | other results
1 | O=C(O)c1cn(C2CC2)c2c(F)c(N3CCNCC3)c(F)c(O)c2c1=O | 0.025 µg/mL (≈ 0.0684 µM) | 0.2 µg/mL (≈ 0.547 µM) | 0.39 µg/mL (≈ 1.07 µM) | –
2 | CN1CCN(c2c(F)c(F)c3c(=O)c(C(=O)O)cn(C4CC4)c3c2F)CC1 | 0.05 µg/mL (≈ 0.131 µM) | 0.39 µg/mL (≈ 1.02 µM) | 0.78 µg/mL (≈ 2.05 µM) | –
3 | CSc1c(F)c(N2CCN(C)CC2)c(F)c2c1c(=O)c(C(=O)O)cn2C1CC1 | 0.2 µg/mL (≈ 0.488 µM) | 3.13 µg/mL (≈ 7.64 µM) | 12.5 µg/mL (≈ 30.5 µM) | –
4 | C[C@@H]1CN(c2c(F)c(N)c3c(=O)c(C(=O)O)cn(C4CC4)c3c2F)[C@@H](C)CN1 | 0.39 µg/mL (≈ 0.994 µM) | 0.78 µg/mL (≈ 1.99 µM) | 3.13 µg/mL (≈ 7.98 µM) | –
5 | CN(C)CCNc1c(F)c(N2CCN(C)CC2)c(F)c2c1c(=O)c(C(=O)O)cn2C1CC1 | 0.05 µg/mL (≈ 0.111 µM) | 6.25 µg/mL (≈ 13.9 µM) | 0.78 µg/mL (≈ 1.74 µM) | –
6 | C[C@@H]1CN(c2c(F)c(N)c3c(=O)c(C(=O)O)cn(C4CC4)c3c2F)CCN1 | 0.0125 µg/mL (≈ 0.033 µM) | 0.05 µg/mL (≈ 0.132 µM) | 0.2 µg/mL (≈ 0.529 µM) | –
7 | O=C(O)c1cn(C2CC2)c2c(F)c(N3CCNCC3)c(F)c(Cl)c2c1=O | 0.0125 µg/mL (≈ 0.0326 µM) | 0.1 µg/mL (≈ 0.261 µM) | 0.39 µg/mL (≈ 1.02 µM) | –
8 | CN1CCN(c2c(F)c(Cl)c3c(=O)c(C(=O)O)cn(C4CC4)c3c2F)CC1 | 0.025 µg/mL (≈ 0.0628 µM) | 0.2 µg/mL (≈ 0.503 µM) | 0.78 µg/mL (≈ 1.96 µM) | –
9 | C[C@@H]1CN(c2c(F)cc3c(=O)c(C(=O)O)cn(C4CC4)c3c2F)C[C@H](C)N1 | 0.1 µg/mL (≈ 0.265 µM) | 0.39 µg/mL (≈ 1.03 µM) | 0.39 µg/mL (≈ 1.03 µM) | MIC (Streptococcus pyogenes): 0.39 µg/mL (≈ 1.03 µM); MIC (Klebsiella pneumoniae): 0.05 µg/mL (≈ 0.132 µM); MIC (Moraxella bovis): 0.78 µg/mL (≈ 2.07 µM); MIC (Enterococcus faecalis): 1.56 µg/mL (≈ 4.13 µM); ED50 (Mus musculus [4]): 1.41 mg/kg; ED50 (Mus musculus [5]): 8.64 mg/kg; MIC (Serratia marcescens): 0.2 µg/mL (≈ 0.53 µM); MIC (Pseudomonas aeruginosa [6]): 0.39 µg/mL (≈ 1.03 µM); MIC (Enterobacter cloacae): 0.05 µg/mL (≈ 0.132 µM); MIC (Escherichia coli [7]): 0.0063 µg/mL (≈ 0.0167 µM)
10 | CC1(C)CN(c2c(F)c(N)c3c(=O)c(C(=O)O)cn(C4CC4)c3c2F)CCN1 | 0.025 µg/mL (≈ 0.0637 µM) | 0.05 µg/mL (≈ 0.127 µM) | 0.78 µg/mL (≈ 1.99 µM) | –
11 | CN1CCN(c2c(F)c(OCc3ccccc3)c3c(=O)c(C(=O)O)cn(C4CC4)c3c2F)CC1 | 1.56 µg/mL (≈ 3.32 µM) | 6.25 µg/mL (≈ 13.3 µM) | 6.25 µg/mL (≈ 13.3 µM) | –
12 | CN1CCN(c2c(F)c(N(C)C)c3c(=O)c(C(=O)O)cn(C4CC4)c3c2F)CC1 | 3.13 µg/mL (≈ 7.7 µM) | 25 µg/mL (≈ 61.5 µM) | 50 µg/mL (≈ 123 µM) | –
13 | CN1CCN(c2c(F)c(S)c3c(=O)c(C(=O)O)cn(C4CC4)c3c2F)CC1 | 0.39 µg/mL (≈ 0.986 µM) | 3.13 µg/mL (≈ 7.92 µM) | 12.5 µg/mL (≈ 31.6 µM) | –
14 | CN1CCN(c2c(F)c(NCc3ccccc3)c3c(=O)c(C(=O)O)cn(C4CC4)c3c2F)CC1 | 0.78 µg/mL (≈ 1.66 µM) | 0.78 µg/mL (≈ 1.66 µM) | 3.13 µg/mL (≈ 6.68 µM) | –
15 | CNc1c(F)c(N2CCN(C)CC2)c(F)c2c1c(=O)c(C(=O)O)cn2C1CC1 | 0.1 µg/mL (≈ 0.255 µM) | 0.78 µg/mL (≈ 1.99 µM) | 1.56 µg/mL (≈ 3.98 µM) | –
16 | CN1CCN(c2c(F)c(NCCO)c3c(=O)c(C(=O)O)cn(C4CC4)c3c2F)CC1 | 0.05 µg/mL (≈ 0.118 µM) | 0.39 µg/mL (≈ 0.923 µM) | 0.78 µg/mL (≈ 1.85 µM) | –

Row | SMILES | MIC (Escherichia coli [1]) | MIC (Staphylococcus aureus [2]) | MIC (Pseudomonas aeruginosa [3]) | other results
17 | CN1CCN(c2c(F)c(O)c3c(=O)c(C(=O)O)cn(C4CC4)c3c2F)CC1 | 0.05 µg/mL (≈ 0.132 µM) | 0.2 µg/mL (≈ 0.527 µM) | 0.78 µg/mL (≈ 2.06 µM) | –
18 | COc1ccc(CSc2c(F)c(N3CCN(C)CC3)c(F)c3c2c(=O)c(C(=O)O)cn3C2CC2)cc1 | 12.5 µg/mL (≈ 24.2 µM) | 100 µg/mL (≈ 194 µM) | > 100 µg/mL | –
19 | CC1CN(c2c(F)c(N)c3c(=O)c(C(=O)O)cn(C4CC4)c3c2F)CCN1C (configuration not stated) | 0.0063 µg/mL (≈ 0.0161 µM) | 0.05 µg/mL (≈ 0.127 µM) | 0.39 µg/mL (≈ 0.994 µM) | –
20 | COc1c(F)c(N2CCN(C)CC2)c(F)c2c1c(=O)c(C(=O)O)cn2C1CC1 | 0.2 µg/mL (≈ 0.508 µM) | 25 µg/mL (≈ 63.6 µM) | 12.5 µg/mL (≈ 31.8 µM) | –
21 | CN(C)CC1CN(c2c(F)c(N)c3c(=O)c(C(=O)O)cn(C4CC4)c3c2F)CCN1 (configuration not stated) | 0.1 µg/mL (≈ 0.237 µM) | 0.05 µg/mL (≈ 0.119 µM) | 1.56 µg/mL (≈ 3.7 µM) | –
22 | C[C@@H]1CN(c2c(F)c(O)c3c(=O)c(C(=O)O)cn(C4CC4)c3c2F)C[C@H](C)N1 | 0.025 µg/mL (≈ 0.0636 µM) | 0.2 µg/mL (≈ 0.508 µM) | 0.78 µg/mL (≈ 1.98 µM) | –
23 | CN1CCN(c2c(F)c(Br)c3c(=O)c(C(=O)O)cn(C4CC4)c3c2F)CC1 | 0.05 µg/mL (≈ 0.113 µM) | 0.39 µg/mL (≈ 0.882 µM) | 0.78 µg/mL (≈ 1.76 µM) | –
24 | Nc1c(F)c(N2CCNC(CO)C2)c(F)c2c1c(=O)c(C(=O)O)cn2C1CC1 (configuration not stated) | 0.025 µg/mL (≈ 0.0634 µM) | 0.05 µg/mL (≈ 0.127 µM) | 0.2 µg/mL (≈ 0.507 µM) | –
25 | C[C@@H]1CN(c2c(F)c(Cl)c3c(=O)c(C(=O)O)cn(C4CC4)c3c2F)C[C@H](C)N1 | 0.025 µg/mL (≈ 0.0607 µM) | 0.2 µg/mL (≈ 0.486 µM) | 0.78 µg/mL (≈ 1.89 µM) | –
26 | CC1CNCCN1c1c(F)c(N)c2c(=O)c(C(=O)O)cn(C3CC3)c2c1F (configuration not stated) | 0.05 µg/mL (≈ 0.132 µM) | 0.2 µg/mL (≈ 0.529 µM) | 0.78 µg/mL (≈ 2.06 µM) | –
27 | CN1CCN(c2c(F)c(-n3cccc3)c3c(=O)c(C(=O)O)cn(C4CC4)c3c2F)CC1 | 0.39 µg/mL (≈ 0.91 µM) | 3.13 µg/mL (≈ 7.31 µM) | 12.5 µg/mL (≈ 29.2 µM) | –
28 | C[C@@H]1NCCN(c2c(F)c(N)c3c(=O)c(C(=O)O)cn(C4CC4)c3c2F)[C@@H]1C (relative stereo) | 0.0125 µg/mL (≈ 0.0319 µM) | 0.025 µg/mL (≈ 0.0637 µM) | 0.78 µg/mL (≈ 1.99 µM) | –
29 | O=C(O)c1cn(C2CC2)c2cc(N3CCNCC3)c(F)cc2c1=O [CIPROFLOXACIN] | – | 0.1 µg/mL (≈ 0.302 µM) | – | MIC (Streptococcus pyogenes): 0.2 µg/mL (≈ 0.604 µM); MIC (Klebsiella pneumoniae): 0.025 µg/mL (≈ 0.0754 µM); MIC (Moraxella bovis): 3.13 µg/mL (≈ 9.45 µM); MIC (Staphylococcus aureus [8]): 0.2 µg/mL (≈ 0.604 µM); MIC (Enterococcus faecalis): 1.56 µg/mL (≈ 4.71 µM); MIC [9]: 0.1 µg/mL (≈ 0.302 µM); ED50 (Mus musculus [4]): 2.78 mg/kg; ED50 (Mus musculus [5]): 23.9 mg/kg; MIC (Serratia marcescens): 0.05 µg/mL (≈ 0.151 µM); MIC (Pseudomonas aeruginosa [6]): 0.2 µg/mL (≈ 0.604 µM); MIC (Escherichia coli [7]): 0.0063 µg/mL (≈ 0.019 µM)
30 | CC1COc2c(N3CCN(C)CC3)c(F)cc3c(=O)c(C(=O)O)cn1c23 (configuration not stated) [OFLOXACIN] | – | 0.78 µg/mL (≈ 2.16 µM) | – | MIC (Streptococcus pyogenes): 0.39 µg/mL (≈ 1.08 µM); MIC (Klebsiella pneumoniae): 0.1 µg/mL (≈ 0.277 µM); MIC (Moraxella bovis): 1.56 µg/mL (≈ 4.32 µM); MIC (Staphylococcus aureus [8]): 0.2 µg/mL (≈ 0.553 µM); MIC (Enterococcus faecalis): 1.56 µg/mL (≈ 4.32 µM); MIC [9]: 0.2 µg/mL (≈ 0.553 µM); ED50 (Mus musculus [4]): 6.62 mg/kg; ED50 (Mus musculus [5]): 10.8 mg/kg; MIC (Serratia marcescens): 0.2 µg/mL (≈ 0.553 µM); MIC (Pseudomonas aeruginosa [6]): 1.56 µg/mL (≈ 4.32 µM); MIC (Enterobacter cloacae): 0.1 µg/mL (≈ 0.277 µM); MIC (Escherichia coli [7]): 0.05 µg/mL (≈ 0.138 µM)
31 | C[C@@H]1CN(c2c(F)c(F)c3c(=O)c(C(=O)O)cn(C4CC4)c3c2F)C[C@H](C)N1 [ORBIFLOXACIN] | 0.05 µg/mL (≈ 0.126 µM) | 0.39 µg/mL (≈ 0.986 µM) | 1.56 µg/mL (≈ 3.95 µM) | –
